In test [1] the test system is A-375. The test is described as follows: Induction of apoptosis in human A375 cells at 1 uM by TUNEL assay. The format is functional, cell-based.
In test [2] the test system is A549. The experiment in a line: Induction of apoptosis related protein expression in human A549 cells assessed as increase in CD40L expression at 20 uM incubated for 12 hrs by apoptosis antibody array. Type of test: functional, cell-based.
Test [3] has as its system A549. The experiment in a line: Inhibition of mitochondrial membrane potential in human A549 cells at 1 uM by TMRE staining based assay. The format is functional, cell-based.
Test [4] has as its system A-375. The experiment in a line: Induction of cell cycle arrest in human A375 cells assessed as accumulation at G0/G1 phase at 10 nM by propodium iodide staining based flow cytometric analysis. The format is functional. The essentials: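 DNA was stained with propidium iodide and analysed by flow cytometry. Histograms give the fraction of cells in G0/G1, S and G2/M phases.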
(Flow cytometry measures light scatter and fluorescence of single cells or particles in a stream.)

Test [5] concerns A549. The test is described as follows: Induction of apoptosis related protein expression in human A549 cells assessed as increase in CD40 expression at 20 uM incubated for 12 hrs by apoptosis antibody array. Type of test: functional, cell-based.
For test [6], the system named is A549. The experiment in a line: Induction of apoptosis in human A549 cells assessed as early apoptotic cells level at 1 uM incubated for 24 hrs by FITC-Annexin V staining based assay (reference value: 0.01%). The format is functional.
Test [7] has as its system A-375. The test is described as follows: Induction of apoptosis in human A375 cells at 1 uM incubated for 24 hrs by FITC-Annexin V staining based assay (reference value: 0.03 +/- 0.9%). Type of test: functional.

Active and inactive are the calls of the source. The rule behind the calls is not given here.

Take `COc1cc(C2Oc3cc(-c4cc(=O)c5c(O)cc(O)cc5o4)ccc3OC2/C=C2\C(=O)ON=C2c2ccc(Cl)cc2)ccc1O` (configuration not stated): the outcome in the test on A-375 [1], in the test with A549 [2], in the test with A-375 [4] and with A549 [5] was Active. The inhibition result with A549 [3] was “Active”. Moreover, the Activity came out at 9% in the test with A549 [6] and 39% in the test on A-375 [7].

(Values after ChEMBL document CHEMBL4334468, “Exploring Mitochondria-Mediated Intrinsic Apoptosis by New Phytochemical Entities: An Explicit Observation of Cytochrome c Dynamics on Lung and Melanoma Cancer Cells” (J Med Chem, 2019).)
